mABHD4 FP: inhibits mouse alpha/beta hydrolase domain 4; inhibition, % at 8.92 µM; Q8VD66; purified mABHD4, FP-Rh probe fluorescence polarization; 0.54% of 370,000 active; AID 720543;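 active = inhibition exceeding the mean over every tested compound plus 3 SD, cut at about 30% in these data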;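 also: 0% = plate median of compound wells and 100% = S159A mutant with DMSO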
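Assay system: Wild-type mouse ABHD4 protein | Medium: HEPES pH 7.0 buffer, 150 mM NaCl, 0.01% Pluronic F-127 | Incubation: Enzyme–compound pre-incubation 45 min, then probe 60 min, both 25 °C | Technique: Fluorescence polarization with parallel and perpendicular emission, 525/598 nm | Evaluation: % inhibition of FP-Rh probe binding versus controls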
SIAE inh: human SIAE inhibition, primary screen | 0.69% of 370,000 active | inhibition, % at 9.66 µM | AID 1053197 | SIAE FP-Rh probe binding, fluorescence polarization | Q9HAT2;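 active = inhibition above a cutoff: mean of compounds within the control limits plus 3 SD of those, cut at about 17% in these data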;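 also: 0% = plate median of compound wells and 100% = probe without SIAE protein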
HTRA1 inh: inhibitors of human serine peptidase HTRA1 | Q92743 | recombinant HTRA1, FP-rhodamine activity-based probe, fluorescence polarization | inhibition, % at 5.96 µM | 0.5% of 340,000 active | AID 504803; in the data active = inhibition above about 36%;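 also: 0% = enzyme with DMSO and 100% = wells lacking enzyme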
Target sequence (Q92743 whole entry, looked up): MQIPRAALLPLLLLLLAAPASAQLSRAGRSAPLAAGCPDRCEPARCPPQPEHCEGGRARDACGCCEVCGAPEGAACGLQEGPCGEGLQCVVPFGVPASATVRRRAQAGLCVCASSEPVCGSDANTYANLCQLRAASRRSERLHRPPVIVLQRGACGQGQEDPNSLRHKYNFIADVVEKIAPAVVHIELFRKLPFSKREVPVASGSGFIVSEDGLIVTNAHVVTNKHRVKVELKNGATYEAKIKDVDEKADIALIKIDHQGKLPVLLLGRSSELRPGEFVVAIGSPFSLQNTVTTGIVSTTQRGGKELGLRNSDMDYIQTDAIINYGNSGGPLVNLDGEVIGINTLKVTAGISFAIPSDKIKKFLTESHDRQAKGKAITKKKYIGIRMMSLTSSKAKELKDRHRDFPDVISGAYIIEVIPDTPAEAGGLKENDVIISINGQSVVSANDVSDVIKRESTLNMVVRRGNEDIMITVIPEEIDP
PRMT1 inh: PRMT1 (human) inhibition, primary screen | Q99873 | recombinant PRMT1, activity-based probe fluorescence polarization | inhibition, % at 2.79 µM | 1.3% of 370,000 active;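 active = inhibition above about 21% made by adding two undisclosed values, limit read from the data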
TCR CD3 inh: inhibitors of human TCR-CD3 interaction; 0.37% of 360,000 active; TAMRA-labeled TCR probe fluorescence, biochemical; inhibition, % at 9.4 µM;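 also: recombinant mutant TCR 2C K166C tagged with TAMRA read by polarization; 0% = receptor in buffer alone and 100% = receptor with positive control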
HTRA1 conf: HTRA1 (human) inhibition, confirmation | shares compounds with HTRA1 inh | recombinant HTRA1, FP-rhodamine activity-based probe, fluorescence polarization | inhibition, % at 5.96 µM | 66% of 1,600 active;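 active = mean inhibition over three repeats above a set limit taken from the earlier primary screen, cut at about 37% in these data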;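 also: 0% = HTRA1 with DMSO and 100% = wells lacking HTRA1; inhibitors block probe binding so polarization drops and inhibition rises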
BSA TAMRA ctr: BSA probe counter-screen for TCR-CD3 inhibitors; shares compounds with TCR CD3 inh; TAMRA-labeled BSA probe fluorescence counterscreen; inhibition, % at 9.4 µM; 10% of 1,200 active; in the data active = inhibition above about 23%;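 also: 0% = buffer low control and 100% = reference high control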
TCR-CD3 conf: confirmation of human TCR-CD3 interaction inhibitors; shares compounds with TCR CD3 inh; TAMRA-labeled TCR probe fluorescence binding assay; inhibition, % at 9.4 µM; 48% of 1,200 active; AID 652036
ABHD4 confirm: ABHD4 (mouse) inhibition, FP confirmation. shares compounds with mABHD4 FP. purified mABHD4, FP-Rh probe fluorescence polarization. inhibition, % at 8.92 µM. 55% of 1,800 active. AID 720658;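 active = mean inhibition across replicates above the hit cutoff set in the primary screen, cut at about 30% in these data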;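 also: 0% = wild-type ABHD4 with DMSO and 100% = catalytically dead S159A mutant with DMSO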
An asterisk follows results filed as active; . = no result given. Rows were chosen to be rich in hits. Some 2.5% of all compounds tested hit in one or more screens of this group. Rule as the data show it, unless noted: active = inhibition above about 19%; inactive = the rest.

SMILES	mABHD4 FP	SIAE inh	HTRA1 inh	PRMT1 inh	TCR CD3 inh	HTRA1 conf	ABHD4 confirm	others
CC(C)c1ccc(CNc2ccc(N3CCOCC3)cc2)cc1	30*	15	57*	4	2	6	16
O=C(O)[C@H]1CCCC[C@H]1C(=O)Nc1ccc(Nc2ccccc2)cc1	42*	7	67*	12	-5	21	19
COC(=O)[C@]12C[C@H](CC(=O)NCc3cccc4ccccc34)C(=O)N(CCc3ccc(OC)c(OC)c3)C1=C[C@H](C(C)C)O[C@@H]2C1CC1	-1	3	.	4	.	.	.
COc1ccc(CCN(Cc2cccs2)S(=O)(=O)c2ccc(F)cc2)cc1OC	-19	-12	.	-6	.	.	.
Oc1ccc(-c2cn3ccccc3n2)cc1O	21	-4	12	4	19	.	.
CCCn1c(NC(=O)c2ccccc2)nc(Cc2ccccc2)c1-c1ccc(OC)cc1	8	-1	.	2	.	.	.
O=C(O)CC(CCc1ccccc1)OC1OC(CO)C(O)C(O)C1O (stereo unspecified)	0	-17	41*	5	32*	41*	.	BSA TAMRA ctr=-11;TCR-CD3 conf=30*
Nc1cccc2c(O)cccc12	42*	11	40*	17	-10	12	51*
Cn1cc(/C=N/Nc2ccccc2)c2ccccc21	8	12	2	4	1	.	.
CN(/N=C/c1ccccc1Cl)c1ncc(Cl)cc1C(F)(F)F	-2	-2	3	3	-3	.	.
O=C(Nc1ccc(N2CCOCC2)c(Cl)c1)c1c(F)c(F)c(F)c(F)c1F	-4	5	2	-2	-2	.	.
CCc1ccc(S(=O)(=O)/N=C2\C=C(Nc3cccc(C(=O)O)c3)C(=O)c3ccccc32)cc1	65*	11	70*	6	1	66*	84*
O=C(c1ccc2c(c1)C(=O)N(CCCO)C2=O)c1ccc2c(c1)C(=O)N(CCCO)C2=O	-3	2	6	-1	-5	.	.
COc1ccc(OC)c(Nc2nc(-c3sc(NC(=O)CC(C)C)nc3C)cs2)c1	35*	9	37*	4	5	27	54*
Oc1ccc(/C=N/Nc2ccnc3cc(Cl)ccc23)cc1O	35*	14	42*	-5	10	72*	63*
O=[N+]([O-])c1ccccc1S(=O)(=O)N1CCN(Cc2cc3c(cc2O)OCO3)CC1	6	3	-7	15	6	.	.
CN(Cc1cccc(C(F)(F)F)c1)C(=O)C1CCC(=O)N(CC2CCCCC2)C1 (stereo unspecified)	6	0	2	-4	1	.	.
O=C(O)COc1ccccc1/C=N/Nc1ccc(S(=O)(=O)Nc2ccc(Cl)cc2)cc1[N+](=O)[O-]	63*	11	54*	5	1	88*	79*
COc1cccc(C(=O)NCc2ccc3c(c2)cc(C)n3C)c1	10	3	13	-1	6	.	.
C=CCN(C(=O)[C@@H](C1CC1)[C@@H](O)c1ccc2ccccc2c1)c1ccccc1	-5	-3	.	1	.	.	.
Cc1ccc(/C=[N+](\[O-])c2ccc(N(C)C)cc2)c2nsnc12	30*	9	38*	3	8	20	-8
Cc1oc2c(O)c(O)ccc2c(=O)c1-c1ccccc1	41*	7	52*	19	8	41*	16
CCCCCCCCCCCCCCCC[N+](C)(C)CC	47*	0	61*	-4	4	167*	60*

Screens deposited in PubChem by The Scripps Research Institute Molecular Screening Center.
